Measured values from ChEMBL document CHEMBL1828627, “High-throughput-screening-based identification and structure-activity relationship characterization defined (S)-2-(1-aminoisobutyl)-1-(3-chlorobenzyl)benzimidazole as a highly antimycotic agent nontoxic to cell lines” (J Med Chem, 2011).
In brackets after ≈: the same amount, converted by molar mass. Activity calls are given as the source filed them.

Experiments:
[1] = Selectivity index of CC50 for human HeLa cells to IC50 for Candida albicans SC5314 infected in HeLa cells
How it was run: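 Selectivity index calculated as CC50/IC50. CC50 is the half-maximal cytotoxic concentration in HeLa cells; IC50 is the half-maximal antimycotic concentration in the C. albicans–infected HeLa assay. Both come from 5-day fluorescein diacetate viability readouts.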

[2] = Cytotoxicity against human HeLa cells assessed as cell viability after 5 days by fluorescein diacetate assay; format: cell-based
Candida albicans [3] = assay: Antifungal activity against Candida albicans SC5314 infected in HeLa cells after 5 days by fluorescein diacetate assay; format: functional, organism-based
How it was run: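 HeLa cells co-incubated with C. albicans and compound for 5 days. Dose–response from resynthesized compounds. Host-cell viability checked microscopically at 18 h, then quantified at day 5 by fluorescein diacetate conversion to a fluorophore by live cells. Wells also inspected visually for yeast growth. Controls: untreated uninfected HeLa (~100%) and untreated infected HeLa (~0%). IC50 derived from infected cells; CC50 as half-maximal cytotoxic concentration.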

Candida albicans [4] = assay: Antifungal activity against Candida albicans SC5314 infected in HeLa cells at 20 uM after 5 days by fluorescein diacetate assay; format: functional, organism-based
How it was run: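 Primary HTS: HeLa cells co-incubated with C. albicans plus a single compound at ~20 μM for 5 days. Viability checked microscopically at 18 h and quantified at day 5 by fluorescein diacetate fluorescence. Wells also scanned visually for yeast growth. Hit criterion: >40% signal relative to the uninfected untreated HeLa (~100%) and infected untreated HeLa (~0%) controls.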

Candida albicans [5] = assay: Antifungal activity against Candida albicans DSMZ 11949 by broth dilution method; format: functional
How it was run: (§1)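 MICs by broth microdilution following CLSI M27-A3 for yeasts, with fluconazole as the reference antifungal. Panel covered type strains and clinical isolates of Candida spp. (21 strains). Reference control strains: C. albicans DSMZ 11949, C. glabrata ATCC 90030, C. parapsilosis 22019 and 90018, Issatchenkia orientalis ATCC 6258. MIC in μg/mL; averages given as geometric means.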

Nakaseomyces glabratus [6] = assay: Antifungal activity against Candida glabrata ATCC 90030 by broth dilution method; format: functional; how it was run: as §1
Candida parapsilosis [7] = assay: Antifungal activity against Candida parapsilosis 22019 by broth dilution method; format: functional; details: Lodderomyces parapsilosis; how it was run: as §1
Candida parapsilosis [8] = assay: Antifungal activity against Candida parapsilosis 90018 by broth dilution method; format: functional; details: Lodderomyces parapsilosis; how it was run: as §1
Pichia kudriavzevii = assay: Antifungal activity against Issatchenkia orientalis ATCC 6258 by broth dilution method; format: functional; how it was run: as §1
Nakaseomyces glabratus [9] = assay: Antifungal activity against Candida glabrata AN 8626 by broth dilution method; format: functional; how it was run: as §1
Nakaseomyces glabratus [10] = assay: Antifungal activity against Candida glabrata CG 7 by broth dilution method; format: functional; how it was run: as §1
Candida albicans [11] = assay: Antifungal activity against Candida albicans CA20 by broth dilution method; format: functional; how it was run: as §1
Candida albicans [12] = assay: Antifungal activity against Candida albicans CA21 by broth dilution method; format: functional; how it was run: as §1
Candida albicans [13] = assay: Antifungal activity against Candida albicans MY 2902/2008 by broth dilution method; format: functional; how it was run: as §1
Candida albicans [14] = assay: Antifungal activity against Candida albicans SCS 71865 L by broth dilution method; format: functional; how it was run: as §1
Candida albicans [15] = assay: Antifungal activity against Candida albicans Jg 32570 by broth dilution method; format: functional; how it was run: as §1
Candida albicans [16] = assay: Antifungal activity against Candida albicans AM2001/2007 by broth dilution method; format: functional; how it was run: as §1
Candida albicans [17] = assay: Antifungal activity against Candida albicans AN 1699 by broth dilution method; format: functional; how it was run: as §1
Candida albicans [18] = assay: Antifungal activity against Candida albicans AN 1994 by broth dilution method; format: functional; how it was run: as §1
Candida tropicalis = assay: Antifungal activity against Candida tropicalis AN 1946 by broth dilution method; format: functional; how it was run: as §1
Candida albicans [19] = assay: Antifungal activity against Candida albicans AN 562 by broth dilution method; format: functional; how it was run: as §1
Candida albicans [20] = assay: Antifungal activity against Candida albicans VB 1723 by broth dilution method; format: functional; how it was run: as §1
Candida albicans [21] = assay: Antifungal activity against Candida albicans AN 3156 by broth dilution method; format: functional; how it was run: as §1
Candida parapsilosis [22] = assay: Antifungal activity against Candida parapsilosis AN 5485 by broth dilution method; format: functional; details: Lodderomyces parapsilosis; how it was run: as §1
Candida parapsilosis [23] = assay: Antifungal activity against Candida parapsilosis AV 7675 by broth dilution method; format: functional; details: Lodderomyces parapsilosis; how it was run: as §1
[24] = Candida albicans, SC5314, HeLa, 120 h, read-out: IC50

Row | SMILES | Ratio CC50/IC50 [1] | CC50 at 120 h [2] [µM] | IC50 (Candida albicans [3]; [24]) [µM] | MIC (Candida albicans [5]) [µg/mL] | MIC (Nakaseomyces glabratus [6]) [µg/mL] | MIC (Candida parapsilosis [7]) [µg/mL] | MIC (Candida parapsilosis [8]) [µg/mL] | MIC (Pichia kudriavzevii) [µg/mL] | MIC (Nakaseomyces glabratus [9]) [µg/mL] | MIC (Nakaseomyces glabratus [10]) [µg/mL] | MIC (Candida albicans [11]) [µg/mL] | MIC (Candida albicans [12]) [µg/mL] | MIC (Candida albicans [13]) [µg/mL] | MIC (Candida albicans [14]) [µg/mL] | MIC (Candida albicans [15]) [µg/mL] | MIC (Candida albicans [16]) [µg/mL] | MIC (Candida albicans [17]) [µg/mL] | MIC (Candida albicans [18]) [µg/mL] | MIC (Candida tropicalis) [µg/mL] | MIC (Candida albicans [19]) [µg/mL] | further results
1 | CC(C)C[C@H](N)c1nc2ccccc2n1Cc1ccc(Cl)cc1 | 9 | 36 | 4 | – | – | – | – | – | – | – | – | – | – | – | – | – | – | – | – | – | inhibition (Candida albicans [4]): inactive
2 | CC(=O)N[C@H](c1nc2ccccc2n1Cc1cccc(Cl)c1)C(C)C | – | – | – | – | – | – | – | – | – | – | – | – | – | – | – | – | – | – | – | – | IC50 (Candida albicans [3]; hela): Not Active
3 | C[C@H](N)c1nc2ccccc2n1Cc1cccc(Cl)c1 | 2.5 | 19.3 | 7.8 | 4 (≈ 14 µM) | 8 (≈ 28 µM) | 4 (≈ 14 µM) | 4 (≈ 14 µM) | 4 (≈ 14 µM) | 4 (≈ 14 µM) | 8 (≈ 28 µM) | 0.125 (≈ 0.437 µM) | 0.125 (≈ 0.437 µM) | 0.5 (≈ 1.75 µM) | 8 (≈ 28 µM) | 128 (≈ 448 µM) | 8 (≈ 28 µM) | 16 (≈ 56 µM) | 16 (≈ 56 µM) | 8 (≈ 28 µM) | 16 (≈ 56 µM) | inhibition (Candida albicans [4]): inactive; MIC (Candida albicans [20]): 1 µg/mL (≈ 3.5 µM); MIC (Candida albicans [21]): 16 µg/mL (≈ 56 µM); MIC (Candida parapsilosis [22]): 8 µg/mL (≈ 28 µM); MIC (Candida parapsilosis [23]): 128 µg/mL (≈ 448 µM)
4 | CC(C)[C@H](N)c1nc2ccccc2n1Cc1cccc(Cl)c1 | 130 | 97.5 | 0.75 | 2 (≈ 6.37 µM) | 0.125 (≈ 0.398 µM) | 2 (≈ 6.37 µM) | 0.5 (≈ 1.59 µM) | 0.5 (≈ 1.59 µM) | 0.125 (≈ 0.398 µM) | 2 (≈ 6.37 µM) | 0.125 (≈ 0.398 µM) | 0.125 (≈ 0.398 µM) | 16 (≈ 51 µM) | 64 (≈ 204 µM) | 16 (≈ 51 µM) | 0.25 (≈ 0.797 µM) | 32 (≈ 102 µM) | 16 (≈ 51 µM) | 4 (≈ 12.7 µM) | 16 (≈ 51 µM) | MIC (Candida albicans [20]): 0.25 µg/mL (≈ 0.797 µM); MIC (Candida albicans [21]): 16 µg/mL (≈ 51 µM); MIC (Candida parapsilosis [22]): 1 µg/mL (≈ 3.19 µM); MIC (Candida parapsilosis [23]): 8 µg/mL (≈ 25.5 µM)
5 | OC(Cn1cncn1)(Cn1cncn1)c1ccc(F)cc1F [FLUCONAZOLE] | – | – | – | 2 (≈ 6.53 µM) | 0.125 (≈ 0.408 µM) | 1 (≈ 3.27 µM) | 0.25 (≈ 0.816 µM) | 0.25 (≈ 0.816 µM) | 4 (≈ 13.1 µM) | 4 (≈ 13.1 µM) | 0.125 (≈ 0.408 µM) | 0.125 (≈ 0.408 µM) | 0.5 (≈ 1.63 µM) | 0.125 (≈ 0.408 µM) | 128 (≈ 418 µM) | 0.5 (≈ 1.63 µM) | 8 (≈ 26.1 µM) | 128 (≈ 418 µM) | 128 (≈ 418 µM) | 1 (≈ 3.27 µM) | MIC (Candida albicans [20]): 0.5 µg/mL (≈ 1.63 µM); MIC (Candida albicans [21]): 8 µg/mL (≈ 26.1 µM); MIC (Candida parapsilosis [22]): 0.25 µg/mL (≈ 0.816 µM); MIC (Candida parapsilosis [23]): 2 µg/mL (≈ 6.53 µM)
6 | CC(C)[C@H](N)c1nc2ccccc2n1Cc1cccc(F)c1 | 9.4 | 20.6 | 2.2 | 16 (≈ 53.8 µM) | 8 (≈ 26.9 µM) | 16 (≈ 53.8 µM) | 16 (≈ 53.8 µM) | 16 (≈ 53.8 µM) | 16 (≈ 53.8 µM) | 64 (≈ 215 µM) | 0.125 (≈ 0.42 µM) | 0.125 (≈ 0.42 µM) | 16 (≈ 53.8 µM) | 16 (≈ 53.8 µM) | 128 (≈ 430 µM) | 4 (≈ 13.5 µM) | 16 (≈ 53.8 µM) | 2 (≈ 6.73 µM) | 32 (≈ 108 µM) | 16 (≈ 53.8 µM) | inhibition (Candida albicans [4]): inactive; MIC (Candida albicans [20]): 4 µg/mL (≈ 13.5 µM); MIC (Candida albicans [21]): 16 µg/mL (≈ 53.8 µM); MIC (Candida parapsilosis [22]): 16 µg/mL (≈ 53.8 µM); MIC (Candida parapsilosis [23]): 128 µg/mL (≈ 430 µM)
